According to ChEMBL document CHEMBL4393672, “High affinity CXCR4 inhibitors generated by linking low affinity peptides” (Eur J Med Chem, 2019):
pIC50: −log10 of the molar value. Activity calls are given as the source filed them. The calls are words filed in the database; no cut-off is given here. Residues, ends and D or L forms follow the SMILES beside them.

Legend:
[1] = molecular target: T1, C-X-C chemokine receptor type 4 (Homo sapiens, UniProt P61073); test: Competitive binding affinity to CXCR4 receptor (unknown origin) expressed in CHO cells incubated for 40 mins by 12G5 antibody based fluorescence analysis; format: cell-based
[2] = molecular target: T1, C-X-C chemokine receptor type 4; test: Competitive binding affinity to CXCR4 in human SupT1 cells incubated for 40 mins by 12G5 antibody based fluorescence analysis; format: cell-based
[3] = system: C-X-C chemokine receptor type 4 (Homo sapiens), P61073 [W195A]; test: Competitive binding affinity to CXCR4 W195A mutant (unknown origin) expresssed in CHO cells at 200 nM incubated for 30 mins by 12G5 antibody based fluorescence analysis; format: cell-based
Method in brief: (§1)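 Wild-type or mutant CXCR4 cells (5×10⁵/well) incubated with single 200 nM concentration in FACS buffer (0.5% BSA, 0.05% azide in PBS) plus 12G5 anti-CD184 antibody, 30 min on ice; washed, FITC anti-mouse IgG 30 min on ice; fluorescence 485ex/528em; duplicates, ≥3 independent experiments, normalized as percent of control.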

[4] = system: C-X-C chemokine receptor type 4 (Homo sapiens), P61073 [W94A]; test: Competitive binding affinity at CXCR4 W94A mutant (unknown origin) expressed in CHO cells at 200 nM incubated for 30 mins by 12G5 antibody based fluorescence analysis; format: cell-based; method in brief: as §1
[5] = system: Human immunodeficiency virus 1; test: Antiviral activity against Human immunodeficiency virus 1 NL4-3 infected in human PBMC cells assessed as inhibition of extracellular p24 level preincubated with cells for 2 hrs followed by viral infection for 2 hrs and measured after 5 days by ELISA
[6] = system: C-X-C chemokine receptor type 4 (Homo sapiens), P61073 [E288Q]; test: Binding affinity to CXCR4 E288Q mutant (unknown origin) expresssed in CHO cells at 200 nM incubated for 30 mins by 12G5 antibody based fluorescence analysis; format: cell-based; method in brief: as §1
[7] = system: C-X-C chemokine receptor type 4 (Homo sapiens), P61073 [Y45A]; test: Competitive binding affinity to CXCR4 Y45A mutant (unknown origin) expressed in CHO cells at 200 nM incubated for 30 mins by 12G5 antibody based fluorescence analysis; format: cell-based; method in brief: as §1
[8] = system: C-X-C chemokine receptor type 4 (Homo sapiens), P61073 [D97A]; test: Binding affinity to CXCR4 D97A mutant (unknown origin) expresssed in CHO cells at 200 nM incubated for 30 mins by 12G5 antibody based fluorescence analysis; format: cell-based; method in brief: as §1
[9] = system: C-X-C chemokine receptor type 4 (Homo sapiens), P61073 [D262N]; test: Binding affinity to CXCR4 D262N mutant (unknown origin) expresssed in CHO cells at 200 nM incubated for 30 mins by 12G5 antibody based fluorescence analysis; format: cell-based; method in brief: as §1
[10] = system: Human immunodeficiency virus 1; test: Antiviral activity against Human immunodeficiency virus 1 NL4-3 infected in human PBMC cells assessed as reduction in intracellular p24 level at 100 nM preincubated with cells 2 hrs followed by viral infection and measured after 24 hrs by ELISA; format: functional
Method in brief: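 PBMCs from healthy donors (2.5×10^6 cells/mL) were exposed to compound for 2 h, washed, and infected with HIV-1 NL4-3 at MOI 0.02 for 2 h at 37°C. Cells were washed, resuspended in complete medium and incubated 24 h. Cells were then lysed with protease inhibitor, and intracellular p24 was quantified by ELISA.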

[11] = system: C-X-C chemokine receptor type 4 (Homo sapiens), P61073 [Y116A]; test: Competitive binding affinity at CXCR4 Y116A mutant (unknown origin) expressed in CHO cells at 200 nM incubated for 30 mins by 12G5 antibody based fluorescence analysis; format: cell-based; method in brief: as §1
[12] = molecular target: T1, C-X-C chemokine receptor type 4; test: Antagonist activity at CXCR4 receptor in human SupT1 cells assessed as inhibition of SDF-1alpha-induced calcium release preincubated for 2 to 3 mins followed by SDF-1alpha addition by Fluo-4AM dye based fluorescence assay; format: functional, cell-based
Method in brief: (§2)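 SupT1 cells loaded with Fluo-4AM (2 µM) plus probenecid (5 µM) for 30 min at 37°C in HBSS/20 mM HEPES, washed; 1×10⁶ cells/mL exposed to compound 2–3 min, then stimulated with 50 nM SDF-1α; fluorescence read at […]/510em.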

[13] = molecular target: T1, C-X-C chemokine receptor type 4; test: Antagonist activity at CXCR4 receptor in human SupT1 cells assessed as inhibition of SDF-1alpha-induced calcium release at 1 uM preincubated for 2 to 3 mins followed by SDF-1alpha addition by Fluo-4AM dye based fluorescence assay relative to control; format: functional, cell-based; method in brief: as §2
[14] = Stability of compound in water assessed as compound remaining at 1mM at 37 degC after 48 hrs by HPLC analysis relative to control; format: physicochemical; settings: read-out: Stability
[15] = molecular target: T1, C-X-C chemokine receptor type 4; test: Inhibition of N-terminal flag-tagged CXCR4 (unknown origin) internalization expressed in CHO cells incubated for 45 mins and measured after 1 hr by FITC-labeled anti-flag antibody based fluorescence analysis

T1 sequence (P61073 whole entry): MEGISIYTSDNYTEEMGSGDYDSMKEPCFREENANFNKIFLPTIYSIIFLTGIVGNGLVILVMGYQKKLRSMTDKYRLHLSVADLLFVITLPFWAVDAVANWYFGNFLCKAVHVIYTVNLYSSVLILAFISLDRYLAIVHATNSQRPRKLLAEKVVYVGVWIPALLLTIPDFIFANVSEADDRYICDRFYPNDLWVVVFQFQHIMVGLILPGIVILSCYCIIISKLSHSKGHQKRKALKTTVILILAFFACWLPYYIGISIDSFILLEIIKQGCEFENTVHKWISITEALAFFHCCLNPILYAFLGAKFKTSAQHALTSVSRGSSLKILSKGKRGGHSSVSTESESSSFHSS
Sequence of C-X-C chemokine receptor type 4 (Homo sapiens), P61073 [D262N] (P61073 whole entry D262N): as the sequence (P61073 whole entry) above, with D262N counted along it
Sequence of C-X-C chemokine receptor type 4 (Homo sapiens), P61073 [Y45A] (P61073 whole entry Y45A): as the sequence (P61073 whole entry) above, with Y45A counted along it
Sequence of C-X-C chemokine receptor type 4 (Homo sapiens), P61073 [W94A] (P61073 whole entry W94A): as the sequence (P61073 whole entry) above, with W94A counted along it
Sequence of C-X-C chemokine receptor type 4 (Homo sapiens), P61073 [E288Q] (P61073 whole entry E288Q): as the sequence (P61073 whole entry) above, with E288Q counted along it
Sequence of C-X-C chemokine receptor type 4 (Homo sapiens), P61073 [W195A] (P61073 whole entry W195A): as the sequence (P61073 whole entry) above, with W195A counted along it
Sequence of C-X-C chemokine receptor type 4 (Homo sapiens), P61073 [Y116A] (P61073 whole entry Y116A): as the sequence (P61073 whole entry) above, with Y116A counted along it
Sequence of C-X-C chemokine receptor type 4 (Homo sapiens), P61073 [D97A] (P61073 whole entry D97A): as the sequence (P61073 whole entry) above, with D97A counted along it

CC[C@H](C)[C@H](NC(=O)[C@H](CC(=O)O)NC(=O)CNC(=O)[C@H](CCCCN)NC(=O)[C@H](CCCNC(=N)N)NC(=O)[C@H](CCCCN)NC(=O)CCCCCN)C(=O)N[C@@H](CCCNC(=N)N)C(=O)N[C@@H](CCC(N)=O)C(=O)N[C@@H](C)C(=O)N[C@@H](Cc1cnc[nH]1)C(=O)N[C@@H](CS)C(N)=O (HELM PEPTIDE1{[NCCCCCC(=O)[*:2]].K.R.K.G.D.I.R.Q.A.H.C.[am]}$$$$V2.0)
pIC50 [1]: < 4.30
pIC50 [2]: < 4.30

CC(C)C[C@@H](N)C(=O)NCC(=O)N[C@H](C)C(=O)N[C@H](CO)C(=O)N[C@H](Cc1c[nH]c2ccccc12)C(=O)N[C@H](Cc1cnc[nH]1)C(=O)N[C@H](CCCNC(=N)N)C(=O)N1CCC[C@@H]1C(=O)N[C@H](CC(=O)O)C(=O)N[C@H](CCCCN)C(N)=O (HELM PEPTIDE1{[dL].G.[dA].[dS].[dW].[dH].[dR].[dP].[dD].[dK].[am]}$$$$V2.0)
Activity [3]: inactive
Activity [4]: Active
inhibition [5]: inactive
Activity [6]: inactive
Activity [7]: Active
Activity [8]: inactive
Activity [9]: inactive
inhibition [10]: inactive
Activity [11]: Active

CC(C)C[C@@H](N)C(=O)NCC(=O)N[C@H](C)C(=O)N[C@H](CO)C(=O)N[C@H](Cc1c[nH]c2ccccc12)C(=O)N[C@H](Cc1cnc[nH]1)C(=O)N[C@H](CCCNC(=N)N)C(=O)N1CCC[C@@H]1C(=O)N[C@H](CC(=O)O)C(=O)N[C@H](CCCCN)C(=O)N[C@H](CS)C(=O)N[C@H](CS)C(=O)N[C@H](CC(C)C)C(=O)NCC(=O)N[C@H](Cc1ccc(O)cc1)C(=O)N[C@H](CCC(N)=O)C(=O)N[C@H](CCCCN)C(=O)N[C@H](CCCNC(=N)N)C(=O)N1CCC[C@@H]1C(=O)N[C@H](CC(C)C)C(=O)N1CCC[C@@H]1C(=O)NCCCCCC(=O)N[C@@H](CCCCN)C(=O)N[C@H](CCCCN)C(=O)N[C@H](CCCNC(=N)N)C(=O)N[C@H](Cc1ccccc1)C(=O)N[C@H](Cc1ccccc1)C(=O)N[C@H](CC(=O)O)C(=O)NCC(=O)N[C@H](CC(C)C)C(=O)N[C@H](CC(C)C)C(N)=O
pIC50 [2]: 6.71

CC[C@H](C)[C@H](NC(=O)[C@H](CC(=O)O)NC(=O)CNC(=O)[C@H](CCCCN)NC(=O)[C@H](CCCNC(=N)N)NC(=O)[C@H](CCCCN)NC(=O)CCCCCNC(=O)[C@@H](CCCNC(=N)N)NC(=O)[C@@H](CCCCN)NC(=O)[C@@H](CCCCN)NC(=O)[C@@H](CC(=O)O)NC(=O)[C@H]1CCCN1C(=O)[C@@H](CCCNC(=N)N)NC(=O)[C@@H](Cc1cnc[nH]1)NC(=O)[C@@H](Cc1c[nH]c2ccccc12)NC(=O)[C@@H](CO)NC(=O)[C@@H](C)NC(=O)CNC(=O)[C@H](N)CC(C)C)C(=O)N[C@@H](CCCNC(=N)N)C(=O)N[C@@H](CCC(N)=O)C(=O)N[C@@H](C)C(=O)N[C@@H](Cc1cnc[nH]1)C(=O)N[C@@H](CS)C(N)=O
inhibition [12]: Dose-dependent effect
inhibition [13]: 100%
remaining at 48 h, 1000 µM [14]: 95%
inhibition [10]: Active
Activity [15]: inactive
